Several values for one entry are separate records, joined by “and”; a condition that tells them apart may be missing. Identical values can stand only once.
System: U2OS
Experiment: Multiplex assay against U2OS
Type: toxicity, cell-based
Settings: human, number of replicates 2
In short: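 Tubulin, mitochondrial-mass and membrane-permeability phenotypes are per cents of healthy-nucleus cells. Cells were gated by CellPathfinder machine learning into Hoechst high-intensity objects or normal cells, normal cells into healthy, pyknosed or fragmented nuclei, and pyknosed cells into mitotic or apoptotic. Before that, live cells stained at seeding with Hoechst33342, BioTracker Green Microtubule Cytoskeleton Dye, MitoTracker Red and Annexin V Alexa Fluor 680 were imaged on a CQ1 microscope at 37°C and 5% CO2 after compound addition.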

[1] = 12 h, 1 µM, compound concentration 1 uM
[2] = 12 h, 10 µM, compound concentration 10 uM
[3] = 24 h, 1 µM, compound concentration 1 uM
[4] = 24 h, 10 µM, compound concentration 10 uM
[5] = 48 h, 1 µM, compound concentration 1 uM
[6] = 48 h, 10 µM, compound concentration 10 uM

## CCCCOc1c(C(=O)c2c(F)cc(C)cc2F)c[nH]c2nncc1-2
[1]
  Population Apoptotic (%): 54% and 60%
  Population Healthy Nuclei (%): 52% and 86%
  Population Hoechst High Intensity Objects (%): 0%
  Population Membrane Permeable-Phenotype (%): 0% and 3%
  Population Mitochondria Different-Phenotype (%): 0% and 1%
  Population Mitotic Cells (%): 45% and 40%
  Population Normal (%): 100%
  Population Pyknosed Nuclei (%): 20% and 9%
  Population Tubulin-Different-Phenotype (%): 89% and 86%
[2]
  Population Apoptotic (%): 42% and 84%
  Population Fragmented Nuclei (%): 19% and 8%
  Population Healthy Nuclei (%): 29% and 79%
  Population Hoechst High Intensity Objects (%): 0%
  Population Membrane Permeable-Phenotype (%): 2% and 1%
  Population Mitochondria Different-Phenotype (%): 0%
  Population Normal (%): 100%
  Population Tubulin-Different-Phenotype (%): 73% and 91%
  Total Cell Count: 143 and 207
[3]
  Population Apoptotic (%): 46% and 62%
  Population Fragmented Nuclei (%): 10% and 5%
  Population Healthy Nuclei (%): 52% and 82%
  Population Hoechst High Intensity Objects (%): 0%
  Population Membrane Permeable-Phenotype (%): 0% and 1%
  Population Mitochondria Different-Phenotype (%): 0%
  Population Mitotic Cells (%): 53% and 37%
  Population Normal (%): 100%
  Population Tubulin-Different-Phenotype (%): 76% and 79%
[4]
  Population Apoptotic (%): 41% and 66%
  Population Hoechst High Intensity Objects (%): 1% and 0%
  Population Membrane Permeable-Phenotype (%): 6% and 2%
  Population Mitochondria Different-Phenotype (%): 0%
  Population Mitotic Cells (%): 58% and 33%
  Population Normal (%): 98% and 100%
  Population Tubulin-Different-Phenotype (%): 81% and 86%
  Total Cell Count: 187 and 205
[5]
  Population Apoptotic (%): 37% and 67%
  Population Fragmented Nuclei (%): 5% and 4%
  Population Healthy Nuclei (%): 71% and 88%
  Population Hoechst High Intensity Objects (%): 0%
  Population Membrane Permeable-Phenotype (%): 4% and 2%
  Population Mitochondria Different-Phenotype (%): 4% and 1%
  Population Mitotic Cells (%): 62% and 32%
  Population Normal (%): 100% and 99%
  Population Tubulin-Different-Phenotype (%): 77% and 74%
[6]
  Population Apoptotic (%): 35% and 75%
  Population Hoechst High Intensity Objects (%): 0%
  Population Membrane Permeable-Phenotype (%): 7% and 4%
  Population Mitochondria Different-Phenotype (%): 0%
  Population Mitotic Cells (%): 64% and 24%
  Population Normal (%): 100%
  Population Tubulin-Different-Phenotype (%): 73% and 77%
  Total Cell Count: 291 and 241

## CCn1ccc(Nc2ncc3c(n2)-c2c(nn(C)c2-c2ccc(-c4cnn(C)c4)cc2Cl)CC3)n1
[1]
  Population Apoptotic (%): 62% and 57%
  Population Fragmented Nuclei (%): 5% and 15%
  Population Healthy Nuclei (%): 83% and 63%
  Population Hoechst High Intensity Objects (%): 0%
  Population Mitochondria Different-Phenotype (%): 1% and 9%
  Population Mitotic Cells (%): 37% and 42%
  Population Normal (%): 100%
  Population Pyknosed Nuclei (%): 11% and 21%
  Population Tubulin-Different-Phenotype (%): 78% and 47%
[2]
  Population Apoptotic (%): 62% and 66%
  Population Fragmented Nuclei (%): 3% and 4%
  Population Healthy Nuclei (%): 71% and 83%
  Population Hoechst High Intensity Objects (%): 0%
  Population Membrane Permeable-Phenotype (%): 13% and 4%
  Population Mitochondria Different-Phenotype (%): 8% and 4%
  Population Mitotic Cells (%): 37% and 33%
  Population Normal (%): 100%
  Population Pyknosed Nuclei (%): 25% and 11%
  Population Tubulin-Different-Phenotype (%): 39% and 29%
[3]
  Population Apoptotic (%): 70% and 62%
  Population Healthy Nuclei (%): 85% and 64%
  Population Hoechst High Intensity Objects (%): 0%
  Population Mitochondria Different-Phenotype (%): 1% and 6%
  Population Mitotic Cells (%): 29% and 37%
  Population Normal (%): 99% and 100%
  Population Pyknosed Nuclei (%): 9% and 17%
  Population Tubulin-Different-Phenotype (%): 76% and 37%
[4]
  Population Apoptotic (%): 83% and 63%
  Population Fragmented Nuclei (%): 8% and 5%
  Population Healthy Nuclei (%): 75% and 82%
  Population Hoechst High Intensity Objects (%): 0%
  Population Membrane Permeable-Phenotype (%): 7% and 2%
  Population Mitochondria Different-Phenotype (%): 18% and 6%
  Population Mitotic Cells (%): 16% and 36%
  Population Normal (%): 100%
  Population Pyknosed Nuclei (%): 16% and 11%
  Population Tubulin-Different-Phenotype (%): 44% and 29%
[5]
  Population Apoptotic (%): 63% and 100%
  Population Healthy Nuclei (%): 89% and 77%
  Population Hoechst High Intensity Objects (%): 0%
  Population Membrane Permeable-Phenotype (%): 1% and 8%
  Population Mitochondria Different-Phenotype (%): 0% and 4%
  Population Normal (%): 100%
  Population Pyknosed Nuclei (%): 7% and 9%
  Population Tubulin-Different-Phenotype (%): 81% and 40%
[6]
  Population Apoptotic (%): 68% and 75%
  Population Fragmented Nuclei (%): 8% and 3%
  Population Healthy Nuclei (%): 55% and 80%
  Population Hoechst High Intensity Objects (%): 0%
  Population Membrane Permeable-Phenotype (%): 4% and 3%
  Population Mitochondria Different-Phenotype (%): 12% and 4%
  Population Mitotic Cells (%): 31% and 25%
  Population Normal (%): 100% and 99%
  Population Pyknosed Nuclei (%): 35% and 16%
  Population Tubulin-Different-Phenotype (%): 44% and 35%

## COc1ccc(-c2cc3c(C)nc(N)nc3n([C@H]3CC[C@H](OCCO)CC3)c2=O)cn1 [PF-04691502]
[1]
  Population Apoptotic (%): 50% and 76%
  Population Healthy Nuclei (%): 57% and 78%
  Population Hoechst High Intensity Objects (%): 0%
  Population Membrane Permeable-Phenotype (%): 10% and 2%
  Population Mitochondria Different-Phenotype (%): 0% and 1%
  Population Mitotic Cells (%): 50% and 23%
  Population Normal (%): 100%
  Population Pyknosed Nuclei (%): 6% and 12%
  Population Tubulin-Different-Phenotype (%): 84% and 83%
[2]
  Population Apoptotic (%): 88% and 83%
  Population Fragmented Nuclei (%): 25% and 13%
  Population Healthy Nuclei (%): 46% and 54%
  Population Hoechst High Intensity Objects (%): 3% and 2%
  Population Membrane Permeable-Phenotype (%): 0% and 7%
  Population Mitochondria Different-Phenotype (%): 0% and 3%
  Population Mitotic Cells (%): 11% and 16%
  Population Normal (%): 96% and 97%
  Population Pyknosed Nuclei (%): 28% and 32%
  Population Tubulin-Different-Phenotype (%): 80% and 50%
[3]
  Population Apoptotic (%): 60% and 76%
  Population Fragmented Nuclei (%): 19% and 10%
  Population Healthy Nuclei (%): 66% and 75%
  Population Hoechst High Intensity Objects (%): 0%
  Population Membrane Permeable-Phenotype (%): 0% and 2%
  Population Mitochondria Different-Phenotype (%): 0% and 1%
  Population Mitotic Cells (%): 40% and 23%
  Population Normal (%): 100% and 99%
  Population Pyknosed Nuclei (%): 13% and 14%
  Population Tubulin-Different-Phenotype (%): 91% and 84%
[4]
  Population Apoptotic (%): 84% and 69%
  Population Fragmented Nuclei (%): 12% and 17%
  Population Healthy Nuclei (%): 46% and 50%
  Population Hoechst High Intensity Objects (%): 2%
  Population Membrane Permeable-Phenotype (%): 20% and 40%
  Population Mitochondria Different-Phenotype (%): 7% and 15%
  Population Mitotic Cells (%): 15% and 30%
  Population Normal (%): 97%
  Population Pyknosed Nuclei (%): 41% and 32%
  Population Tubulin-Different-Phenotype (%): 59% and 65%
[5]
  Population Apoptotic (%): 80% and 82%
  Population Fragmented Nuclei (%): 10% and 8%
  Population Healthy Nuclei (%): 80% and 69%
  Population Hoechst High Intensity Objects (%): 0%
  Population Membrane Permeable-Phenotype (%): 7% and 5%
  Population Mitochondria Different-Phenotype (%): 5% and 4%
  Population Mitotic Cells (%): 20% and 17%
  Population Normal (%): 100% and 99%
  Population Pyknosed Nuclei (%): 10% and 21%
  Population Tubulin-Different-Phenotype (%): 82% and 85%
[6]
  Population Apoptotic (%): 66% and 85%
  Population Fragmented Nuclei (%): 19% and 10%
  Population Healthy Nuclei (%): 22% and 26%
  Population Hoechst High Intensity Objects (%): 0% and 4%
  Population Membrane Permeable-Phenotype (%): 62% and 35%
  Population Mitochondria Different-Phenotype (%): 37% and 18%
  Population Mitotic Cells (%): 33% and 14%
  Population Normal (%): 100% and 95%
  Population Pyknosed Nuclei (%): 58% and 63%
  Population Tubulin-Different-Phenotype (%): 87% and 70%

Source: ChEMBL document CHEMBL5303300, “EUbOPEN Chemogenomics Library - Multiplex” (2023)
